Where a SMILES comes first, the peptide text is derived from it. Bridges are numbered along the chain shown (N, C = ends). [ ]: non-standard residue; d: D form. Orn = NCCC[C@H](N)C(=O)O Bounds are passed on as bounds.

The species entered for experiment [1] is Mus musculus. In words: Tested for inhibition of electrically evoked contractions of the mouse vas deferens(MVD). In kind it is functional. An outline of the steps: (§1)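 Isolated tissue bioassay, electrically evoked contractions; inhibition measured. A log dose–response curve with [Leu5]enkephalin as standard was run on each ileum or vas preparation. Test-peptide IC50 values were normalized against that standard by a published procedure. Mean of three determinations ±SEM.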

Experiment [2] deals with Mu-type opioid receptor (Rattus norvegicus, UniProt P33535). In words: Evaluated for its ability to displace [3H]DAGO binding to Opioid receptor mu 1 from rat brain homogenate. Format: tissue-based.
Sequence of Mu-type opioid receptor (P33535 whole entry): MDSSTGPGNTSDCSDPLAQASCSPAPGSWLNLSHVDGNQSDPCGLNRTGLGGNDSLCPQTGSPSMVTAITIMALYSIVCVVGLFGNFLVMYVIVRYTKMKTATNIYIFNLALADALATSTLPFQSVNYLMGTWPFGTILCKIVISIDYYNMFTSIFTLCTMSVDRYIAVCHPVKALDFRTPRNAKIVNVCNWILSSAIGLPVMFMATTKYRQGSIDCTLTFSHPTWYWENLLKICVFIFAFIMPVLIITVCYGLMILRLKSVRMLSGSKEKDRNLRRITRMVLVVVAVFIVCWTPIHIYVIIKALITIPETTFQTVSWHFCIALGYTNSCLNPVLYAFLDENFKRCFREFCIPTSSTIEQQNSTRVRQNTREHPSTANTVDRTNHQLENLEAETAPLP
In experiment [3] the target is Delta-type opioid receptor (Rattus norvegicus, UniProt P33533). In words: Displacement of [3H]DSLET from Opioid receptor delta 1 from rat brain homogenate. In kind it is tissue-based. (In general: Loss of bound radioactivity is the signal in a displacement assay; it reports binding, not function.)
Sequence of Delta-type opioid receptor (P33533 whole entry): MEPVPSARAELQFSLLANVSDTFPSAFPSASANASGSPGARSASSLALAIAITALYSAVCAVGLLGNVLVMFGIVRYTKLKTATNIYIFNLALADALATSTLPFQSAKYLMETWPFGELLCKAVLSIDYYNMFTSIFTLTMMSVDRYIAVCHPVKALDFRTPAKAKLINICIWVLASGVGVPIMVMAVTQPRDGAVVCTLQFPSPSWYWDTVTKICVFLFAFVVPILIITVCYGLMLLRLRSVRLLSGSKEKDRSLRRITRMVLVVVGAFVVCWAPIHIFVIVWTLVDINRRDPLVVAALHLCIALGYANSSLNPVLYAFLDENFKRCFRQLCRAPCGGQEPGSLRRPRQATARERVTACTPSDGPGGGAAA
The species named for experiment [4] is Cavia porcellus. In words: Tested for inhibition of electrically evoked contractions of the guinea pig ileum(GPI). Format: functional. An outline of the steps: as §1
The species entered for experiment [5] is Cavia porcellus. In words: Tested for sensitivity to naloxone in the guinea pig ileum assay. In kind it is functional. An outline of the steps: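 Electrically stimulated guinea pig ileum. IC50 was determined with and without a fixed 5 nM naloxone. Ke for naloxone as antagonist was derived from the ratio of those IC50 values.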

A word on the IC50: it is the concentration that gives 50% inhibition. Low readings indicate inhibition by little substance, high ones a need for much substance. As usually defined, the Ki is the equilibrium dissociation constant of an inhibitor or competing ligand from its target. Regarding `NC(=O)[C@@H]1CCC(=O)NCCCC[C@@H](NC(=O)[C@@H](N)Cc2ccc(O)cc2)C(=O)N[C@@H](Cc2ccccc2)C(=O)N1` [listing 1 of 2 here], the IC50 in experiment [1] amounted to 5.21 nM; in experiment [4] it was 2.93 nM. Further, the figures for the Ki in experiment [2] and in experiment [3] were 1.43 nM and 4.36 nM, respectively.
Take `NC(=O)[C@@H]1CCC(=O)NCCCC[C@@H](NC(=O)[C@@H](N)Cc2ccc(O)cc2)C(=O)N[C@@H](Cc2ccccc2)C(=O)N1` [listing 2 of 2 here]: the Ke in experiment [5] is on record as 1.8 nM.
As to `CC(C)C[C@@H]1NC(=O)[C@H](NC(=O)[C@@H](N)Cc2ccc(O)cc2)CCCNC(=O)C[C@@H](C(N)=O)NC1=O`, the IC50 in experiment [1] was found to be 40400 nM; in experiment [4], 5410 nM. The figures for the Ki in experiment [2] and in experiment [3] were 6800 nM and 8160 nM, respectively.
For `NC(=O)[C@@H]1CCCCNC(=O)CC[C@@H](NC(=O)[C@@H](N)Cc2ccc(O)cc2)C(=O)N[C@@H](Cc2ccccc2)C(=O)N1` [listing 1 of 2 here], in that order: 101 nM, 7.99 nM, 0.994 nM and 49.3 nM.
In experiment [5], `NC(=O)[C@@H]1CCCCNC(=O)CC[C@@H](NC(=O)[C@@H](N)Cc2ccc(O)cc2)C(=O)N[C@@H](Cc2ccccc2)C(=O)N1` [listing 2 of 2 here] displayed a Ke of 0.81 nM.
For the compound `NC(=O)[C@@H]1CCCNC(=O)C[C@@H](NC(=O)[C@@H](N)Cc2ccc(O)cc2)C(=O)N[C@@H](Cc2ccccc2)C(=O)N[C@H](C(N)=O)CCCNC(=O)C[C@@H](NC(=O)[C@@H](N)Cc2ccc(O)cc2)C(=O)N[C@@H](Cc2ccccc2)C(=O)N1` [listing 1 of 2 here], the IC50 in experiment [1] came to 579 nM; in experiment [4] it was 1160 nM. Moreover, the values for the Ki in experiment [2] and in experiment [3] were 85.9 nM and 129 nM, respectively.
Turning to `NC(=O)[C@@H]1CCCNC(=O)C[C@@H](NC(=O)[C@@H](N)Cc2ccc(O)cc2)C(=O)N[C@@H](Cc2ccccc2)C(=O)N[C@H](C(N)=O)CCCNC(=O)C[C@@H](NC(=O)[C@@H](N)Cc2ccc(O)cc2)C(=O)N[C@@H](Cc2ccccc2)C(=O)N1` [listing 2 of 2 here], in experiment [5], the Ke stood at 1.62 nM.
Consider `NC(=O)[C@@H]1CC(=O)NCCC[C@@H](NC(=O)[C@@H](N)Cc2ccc(O)cc2)C(=O)N[C@@H](Cc2ccccc2)C(=O)N[C@H](C(N)=O)CC(=O)NCCC[C@@H](NC(=O)[C@@H](N)Cc2ccc(O)cc2)C(=O)N[C@@H](Cc2ccccc2)C(=O)N1` [listing 1 of 2 here], for which the IC50 in experiment [1] was 99.1 nM; in experiment [4], 111 nM. The Ki was found to be 25.6 nM in experiment [2] and 42.2 nM in experiment [3].
Take `NC(=O)[C@@H]1CC(=O)NCCC[C@@H](NC(=O)[C@@H](N)Cc2ccc(O)cc2)C(=O)N[C@@H](Cc2ccccc2)C(=O)N[C@H](C(N)=O)CC(=O)NCCC[C@@H](NC(=O)[C@@H](N)Cc2ccc(O)cc2)C(=O)N[C@@H](Cc2ccccc2)C(=O)N1` [listing 2 of 2 here]: the Ke in experiment [5] is listed as 1.36 nM.
Turning to `NC(=O)[C@@H]1CCC(=O)NCCC[C@@H](NC(=O)[C@@H](N)Cc2ccc(O)cc2)C(=O)NCC(=O)N1`, the IC50 was greater than 40000 nM in experiment [1] and 8750 nM in experiment [4]. Further, the results for the Ki in experiment [2] and in experiment [3] were 1760 nM and 4990 nM, respectively.
For `NC(=O)[C@@H]1CCCNC(=O)C[C@@H](NC(=O)[C@@H](N)Cc2ccc(O)cc2)C(=O)N[C@@H](Cc2ccccc2)C(=O)N1` (H-Y[dD]F[Orn]-NH2; lactam 2-4) [listing 1 of 2 here], the IC50 in experiment [1] was 8570 nM; in experiment [4], 522 nM.
As for `NC(=O)[C@@H]1CCCNC(=O)C[C@@H](NC(=O)[C@@H](N)Cc2ccc(O)cc2)C(=O)N[C@@H](Cc2ccccc2)C(=O)N1` (H-Y[dD]F[Orn]-NH2; lactam 2-4) [listing 2 of 2 here], the Ke in experiment [5] came out at 1.28 nM.

The values are drawn from ChEMBL document CHEMBL1122861, “Synthesis and activity profiles of novel cyclic opioid peptide monomers and dimers” (J Med Chem, 1985).
